Assay results published in ChEMBL document CHEMBL1828575, “Design, synthesis and antiproliferative activities of biarylolefins based on polyhydroxylated and carbohydrate scaffolds” (Eur J Med Chem, 2011).

What was measured:
Assay type in all cases: functional
[1] = tested on: A549; test: Antitumor activity against human A549 cells after 48 hrs by SRB assay; details: A549, 48 h
Outline: (§1)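 NCI60 panel in RPMI 1640 with 5% FBS and 2 mM L-glutamine. Cells were plated at 5000–40,000/well by doubling time, held 24 h, then time-zero plates were TCA-fixed. Five concentrations (10-fold or half-log dilutions of DMSO stocks) were applied for 48 h at 37 °C, 5% CO2. Cells were fixed with cold TCA (10% final adherent, 16% suspension) and stained with 0.4% SRB. Bound dye was dissolved in 10 mM Tris and read at 515 nm. GI50, TGI and LC50 were calculated per line.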

[2] = tested on: OVCAR-4; test: Cytotoxicity against human OVCAR4 cells assessed as cellular growth at 10 uM after 48 hrs by SRB assay
Outline: (§2)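 NCI-60 panel lines grown in RPMI 1640 with 5% FBS and 2 mM L-glutamine. Plated at 5000–40,000 cells/well and preincubated 24 h at 37 °C, 5% CO₂, with time-zero plates fixed in TCA. Compounds, dissolved in DMSO and diluted in medium, were applied for 48 h. Cells were TCA-fixed (10% final for adherent, 16% for suspension) and stained with 0.4% SRB in 1% acetic acid. Dye was solubilised in 10 mM Tris base and read at 515 nm; growth was expressed as a percentage of untreated control.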

[3] = tested on: MOLT-4; test: Cytotoxicity against human MOLT4 cells assessed as cellular growth at 10 uM after 48 hrs by SRB assay; outline: as §2
[4] = tested on: COLO 205; test: Cytotoxicity against human COLO205 cells assessed as cellular growth at 10 uM after 48 hrs by SRB assay
Outline: (§3)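 NCI60 single-dose screen of cells in RPMI 1640 with 5% FBS and 2 mM L-glutamine, preincubated 24 h at 37 °C, 5% CO₂. Cells were then exposed 48 h to compound added from DMSO stock. TCA-fixed, stained with 0.4% SRB in 1% acetic acid, dye solubilised in 10 mM Tris base and read at 515 nm. Growth is given as percent of untreated control.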

[5] = tested on: SN12C; test: Antitumor activity against human SN12C cells after 48 hrs by SRB assay
Outline: (§4)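 NCI60 panel cells grown in RPMI 1640 with 5% FBS and 2 mM L-glutamine, plated at 5000–40,000 cells/well and preincubated 24 h at 37 °C, 5% CO₂. Compound was added from DMSO at five concentrations, 10-fold or 1/2 log dilutions, then incubated 48 h.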

[6] = tested on: HCC 2998; test: Antitumor activity against human HCC2998 cells after 48 hrs by SRB assay; details: HCC 2998, 48 h; outline: as §1
[7] = tested on: SR; test: Cytotoxicity against human SR cells assessed as cellular growth at 10 uM after 48 hrs by SRB assay; outline: as §2
[8] = tested on: SF-268; test: Cytotoxicity against human SF268 cells assessed as cellular growth at 10 uM after 48 hrs by SRB assay; outline: as §2
[9] = tested on: MDA-MB-468; test: Cytotoxicity against human MDA-MB-468 cells assessed as cellular growth at 10 uM after 48 hrs by SRB assay; outline: as §2
[10] = tested on: Malme-3M; test: Antitumor activity against human MALME-3M cells after 48 hrs by SRB assay; outline: as §1
[11] = tested on: SNB-19; test: Antitumor activity against human SNB19 cells after 48 hrs by SRB assay; details: SNB-19, 48 h; outline: as §4
[12] = tested on: SK-MEL-5; test: Antitumor activity against human SK-MEL-5 cells after 48 hrs by SRB assay; details: SK-MEL-5, 48 h; outline: as §4
[13] = Antitumor activity against human Hs 578T cells after 48 hrs by SRB assay; outline: as §1
[14] = tested on: LOX IMVI; test: Cytotoxicity against human LOXIMVI cells assessed as cellular growth at 10 uM after 48 hrs by SRB assay; outline: as §3
[15] = tested on: HOP-62; test: Antitumor activity against human HOP62 cells after 48 hrs by SRB assay; details: HOP-62, 48 h; outline: as §1
[16] = tested on: DU-145; test: Antitumor activity against human DU145 cells after 48 hrs by SRB assay; details: DU-145, 48 h; outline: as §1
[17] = tested on: OVCAR-3; test: Antitumor activity against human OVCAR3 cells after 48 hrs by SRB assay; details: OVCAR-3, 48 h; outline: as §1
[18] = tested on: UACC-257; test: Antitumor activity against human UACC257 cells after 48 hrs by SRB assay; details: UACC-257, 48 h; outline: as §4
[19] = tested on: HL-60(TB); test: Antitumor activity against human HL-60(TB) cells after 48 hrs by SRB assay; details: HL-60, 48 h
Outline: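 NCI60 screen: cells grown in RPMI 1640 with 5% FBS and 2 mM L-glutamine, plated at 5000–40,000 cells/well by doubling time, preincubated 24 h at 37 °C with 5% CO2. Compounds were diluted from DMSO stocks and given for 48 h, at five concentrations for dose response. A time-zero plate was TCA-fixed. Cells were TCA-fixed, stained with 0.4% SRB and read at 515 nm, with growth expressed relative to untreated controls.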

[20] = tested on: HL-60(TB); test: Cytotoxicity against human HL-60(TB) cells assessed as cellular growth at 10 uM after 48 hrs by SRB assay
[21] = tested on: OVCAR-5; test: Antitumor activity against human OVCAR5 cells after 48 hrs by SRB assay; details: OVCAR-5, 48 h; outline: as §1
[22] = tested on: HCT-15; test: Cytotoxicity against human HCT15 cells assessed as cellular growth at 10 uM after 48 hrs by SRB assay; outline: as §3
[23] = read-out: LC50 (the source's name)
[24] = read-out: pLC50 (the source's name) (converted)

For `COc1ccc(/C(=C2\O[C@@H]([C@H]3COC(C)(C)O3)[C@H]3OC(C)(C)O[C@@H]23)c2cc(OC)c(OC)c(OC)c2)cc1O`, the GI50 ([1]; read-out: GI50) was 22.7 µM, the CC50 [1, 23] was greater than 100 µM and the TGI ([1]; read-out: TGI) was greater than 100 µM. For the same molecule, the GI50 ([1]; read-out: pGI50 (converted)) was 22.9 µM, the CC50 [1, 24] was greater than 100 µM and the TGI ([1]; read-out: pTGI (converted)) was greater than 100 µM. The Activity [2] was 105.57%, the Activity [3] was 60.46% and the Activity [4] was 120.67%. It also gave a CC50 [5, 23] greater than 100 µM, a TGI ([5]; read-out: TGI) greater than 100 µM and a GI50 ([5]; read-out: pGI50 (converted)) of 8.91 µM. For the same molecule, the CC50 [5, 24] was greater than 100 µM, the TGI ([5]; read-out: pTGI) was greater than 100 µM and the GI50 ([6]; read-out: GI50) was 31.1 µM. The CC50 [6, 23] was greater than 100 µM, the TGI ([6]; read-out: TGI) was 80.4 µM and the GI50 ([6]; read-out: pGI50 (converted)) was 30.9 µM. It also gave a CC50 [6, 24] greater than 100 µM, a TGI ([6]; read-out: pTGI (converted)) of 81.3 µM and an Activity [7] of -13.6%. For the same molecule, the Activity [8] was 37.84%, the Activity [9] was 112.6% and the GI50 [10] was 2.07 µM. The LC50 (concentration killing 50% of cells present at time zero) [10] was greater than 100 µM, the TGI [10] was 5.59 µM and the GI50 [11] was 2.49 µM. The TGI [11] was 6.08 µM, the CC50 [11, 23] was greater than 100 µM and the GI50 [12] was 4.07 µM. The LC50 [12] was 51.4 µM, the TGI [12] was 15.4 µM and the GI50 [13] was 4.44 µM. It also gave a TGI [13] of 53.4 µM, a CC50 [13, 23] greater than 100 µM and an Activity [14] of 47.56%. It also gave a GI50 [15] of 10.9 µM, a TGI [15] of 34.7 µM and a CC50 [15, 23] greater than 100 µM. It also gave a GI50 ([16]; read-out: GI50) of 3.93 µM, a CC50 [16, 23] greater than 100 µM and a TGI ([16]; read-out: TGI) greater than 100 µM. It also gave a GI50 ([16]; read-out: pGI50 (converted)) of 3.89 µM, a CC50 [16, 24] greater than 100 µM and a TGI ([16]; read-out: pTGI (converted)) greater than 100 µM. For the same molecule, the GI50 [17] was 2.39 µM, the TGI [17] was 5.67 µM and the CC50 [17, 23] was 21.7 µM. The GI50 ([18]; read-out: GI50) was 39.4 µM, the CC50 [18, 23] was greater than 100 µM and the TGI ([18]; read-out: TGI) was greater than 100 µM. It also gave a GI50 ([18]; read-out: pGI50 (converted)) of 39.8 µM, a CC50 [18, 24] greater than 100 µM and a TGI ([18]; read-out: pTGI (converted)) greater than 100 µM. The GI50 ([19]; read-out: GI50) was 6.48 µM, the CC50 [19, 23] was greater than 100 µM and the TGI ([19]; read-out: TGI) was 56.8 µM. It also gave a GI50 ([19]; read-out: pGI50 (converted)) of 1.62 µM, a CC50 [19, 24] greater than 100 µM and a TGI ([19]; read-out: pTGI (converted)) of 56.2 µM. For the same molecule, the Activity [20] was -0.37%, the GI50 ([21]; read-out: GI50) was 59.6 µM and the CC50 [21, 23] was greater than 100 µM. The TGI ([21]; read-out: TGI) was greater than 100 µM, the GI50 ([21]; read-out: pGI50 (converted)) was 60.3 µM and the CC50 [21, 24] was greater than 100 µM. It also gave a TGI ([21]; read-out: pTGI (converted)) greater than 100 µM and an Activity [22] of 32.51%.
